Bioassay records deposited in PubChem by several laboratories.
Sampled rows, rich in hits. Any-hit rate of the full collection: about 1.8%.
PG9 Ab binder: binds the HIV-1 gp120 antibody PG9; TR-FRET gp120-PG9 antibody binding; inhibition, % at 6.7 µM; 0.43% of 360,000 active; AID 624416; in the data active = inhibition above about 8.5%
Rin1-Abl PPI inh: human Rin1-Abl interaction inhibition; inhibition, % at 7.35 µM; TR-FRET Rin1/Abl binding, biochemical; 0.4% of 360,000 active; AID 588664; P00519+Q13671; in the data active = inhibition above about 5%, passing the limit was not always enough
Target sequence (P00519 whole entry, looked up): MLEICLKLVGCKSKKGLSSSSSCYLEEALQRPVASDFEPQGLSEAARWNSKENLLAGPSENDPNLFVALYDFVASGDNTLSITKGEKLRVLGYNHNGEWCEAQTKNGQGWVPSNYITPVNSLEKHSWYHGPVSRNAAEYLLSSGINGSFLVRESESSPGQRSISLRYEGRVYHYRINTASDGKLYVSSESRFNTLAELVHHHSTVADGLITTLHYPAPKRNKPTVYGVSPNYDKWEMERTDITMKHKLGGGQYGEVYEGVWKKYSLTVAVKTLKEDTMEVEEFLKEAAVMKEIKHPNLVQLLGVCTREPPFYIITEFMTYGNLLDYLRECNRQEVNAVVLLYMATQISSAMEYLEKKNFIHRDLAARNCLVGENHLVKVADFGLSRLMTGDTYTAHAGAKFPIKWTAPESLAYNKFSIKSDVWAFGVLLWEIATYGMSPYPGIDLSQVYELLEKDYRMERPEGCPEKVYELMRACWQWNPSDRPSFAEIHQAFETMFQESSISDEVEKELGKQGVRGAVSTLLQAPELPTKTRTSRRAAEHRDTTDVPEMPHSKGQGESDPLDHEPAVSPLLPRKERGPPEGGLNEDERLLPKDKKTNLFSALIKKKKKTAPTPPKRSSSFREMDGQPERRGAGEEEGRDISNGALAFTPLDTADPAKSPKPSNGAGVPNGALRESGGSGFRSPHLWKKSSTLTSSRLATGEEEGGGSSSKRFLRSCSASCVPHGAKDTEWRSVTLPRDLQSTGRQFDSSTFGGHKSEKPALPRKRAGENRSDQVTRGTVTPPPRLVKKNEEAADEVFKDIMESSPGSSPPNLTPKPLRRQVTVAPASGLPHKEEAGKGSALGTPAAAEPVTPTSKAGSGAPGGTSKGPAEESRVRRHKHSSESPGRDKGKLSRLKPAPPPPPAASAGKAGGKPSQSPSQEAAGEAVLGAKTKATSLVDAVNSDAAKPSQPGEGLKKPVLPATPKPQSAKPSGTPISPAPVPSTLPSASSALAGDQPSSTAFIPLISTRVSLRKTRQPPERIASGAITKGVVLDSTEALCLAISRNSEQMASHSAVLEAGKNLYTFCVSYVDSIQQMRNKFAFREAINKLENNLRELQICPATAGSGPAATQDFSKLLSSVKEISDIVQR
Target sequence (Q13671 whole entry, looked up): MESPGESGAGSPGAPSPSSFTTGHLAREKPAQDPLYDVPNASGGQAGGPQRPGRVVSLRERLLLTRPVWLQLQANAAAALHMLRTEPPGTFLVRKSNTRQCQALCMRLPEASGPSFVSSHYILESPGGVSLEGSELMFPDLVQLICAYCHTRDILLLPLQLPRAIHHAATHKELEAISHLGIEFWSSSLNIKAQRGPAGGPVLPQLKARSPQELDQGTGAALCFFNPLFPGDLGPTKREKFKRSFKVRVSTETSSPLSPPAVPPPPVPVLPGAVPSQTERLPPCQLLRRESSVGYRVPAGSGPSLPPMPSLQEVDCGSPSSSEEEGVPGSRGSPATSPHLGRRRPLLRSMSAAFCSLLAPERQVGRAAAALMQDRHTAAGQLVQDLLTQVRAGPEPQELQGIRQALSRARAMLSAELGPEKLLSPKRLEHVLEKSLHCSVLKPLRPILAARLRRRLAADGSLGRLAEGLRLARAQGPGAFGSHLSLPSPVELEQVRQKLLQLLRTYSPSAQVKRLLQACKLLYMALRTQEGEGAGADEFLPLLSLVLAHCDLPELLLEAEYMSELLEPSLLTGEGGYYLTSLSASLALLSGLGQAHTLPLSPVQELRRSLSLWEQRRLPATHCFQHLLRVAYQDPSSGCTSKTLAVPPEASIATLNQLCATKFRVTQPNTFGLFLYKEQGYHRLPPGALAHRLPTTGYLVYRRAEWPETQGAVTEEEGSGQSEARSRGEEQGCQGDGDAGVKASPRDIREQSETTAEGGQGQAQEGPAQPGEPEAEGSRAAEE
NR1D1 modulator: Rev-erb alpha (human) modulation; P20393; Rev-erbα–FITC-DNA binding, fluorescence polarization, 90 min; activity, % at 10 µM; 0.79% of 370,000 active; AID 1259318;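 active = activity above about 14%, limit read from the data; passing the limit was not always enough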
TbMetRS inhib: Trypanosoma brucei MetRS inhibition | purified T. brucei MetRS, ATP depletion, Kinase-Glo luminescence | inhibition, % at 11.9 µM | 0.4% of 360,000 active | AID 624268;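 active = inhibition above a per-plate cutoff of the control wells' mean inhibition plus 3 SD, cut at about 5.5% in these data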
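assay system = parasite MetRS enzyme | timing = 15 min preincubation, 2 h reaction, all 25 °C | evaluation = percent inhibition relative to median high and low control wells | medium = HEPES buffer containing pyrophosphatase, BSA, spermine, DTT | compound = single dose, 11.9 µM final nominal, 0.9% final DMSO | detection = Kinase-Glo luminescence, ATP depletion format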
Rev-erbA confirm: confirmation of modulators of human Rev-erb alpha DNA binding | activation, % at 25 µM | shares compounds with NR1D1 modulator | 61% of 3,000 active | Rev-erb alpha FITC-DNA binding, fluorescence polarization, 90 min;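 active = activation at or above a set limit, or at least 3 SD above the negative control mean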
RORg DNA counter: RORgamma DNA-binding activity, dose-response counter-screen | shares compounds with NR1D1 modulator | purified RORgamma protein-FITC-DNA binding, fluorescence polarization | IC50, µM | 8% of 910 active;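 active = Compounds whose fitted half-maximal concentration for disrupting protein-DNA binding is below 10 micromolar; the record names Rev-erb in its text, so the target is in doubt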
Hits are given with their value; n = inactive; x = no result given.

SMILES | PG9 Ab binder | Rin1-Abl PPI inh | NR1D1 modulator | TbMetRS inhib | Rev-erbA confirm | others
Cc1cc(NC(=O)CSc2nc3c(cc2C#N)CCC3)no1 | n | n | 23 | n | n
O=C(CNC(=O)Cc1ccccc1)NCC(=O)OCc1ccc(C(=O)c2ccccc2)cc1 | x | n | 21.7 | n | 19.7
Cn1c(SCC(=O)NCCc2ccccc2)ncc(C(=O)Nc2ccccc2)c1=O | n | n | 30.1 | n | 20.4
O=S(=O)(Cc1cc(NCc2ccccc2)nc(-c2ccncc2)n1)c1ccccc1 | n | n | 16.8 | n | 43.8 | RORg DNA counter=n
N#CC(C#N)=C1CCCc2sccc21 | n | n | n | n | x
Cc1ccc(S(=O)(=O)N2C[C@H]3[C@H]4C(=O)N(c5ccccc5)C(=O)[C@H]4CC(=O)[C@H]3[C@@H]2c2ccccc2F)cc1 | n | n | n | n | x
COc1cccc(C(=O)N(c2ccccc2)C2C=CS(=O)(=O)C2)c1 (configuration not stated) | n | n | n | n | x
O=C(C1=C(O)C(=O)N(CCN2CCOCC2)C1c1ccco1)c1cc2ccccc2o1 (configuration not stated) | n | n | n | n | x
COc1ccc(-c2sc3cc(OC)c(OC)cc3c2C#CC2(O)CCCCC2)cc1 | n | n | n | n | x
COc1ccc(-c2nnc(C(C)Nc3cccc(C(=O)NC4CC4)c3)o2)cc1 (configuration not stated) | n | n | n | n | x
Cn1c(=O)cc(OCCCC(=O)Nc2cc(C(F)(F)F)ccn2)c2ccccc21 | x | x | n | x | x
O=C(C1=C(O)C(=O)N(CCc2ccccc2)C1c1cccnc1)c1ccco1 (configuration not stated) | n | n | n | n | x
CCCCc1c(-c2ccccc2OC)ncn1Cc1ccc(F)c(F)c1 | n | x | n | x | x
CCN(CC)c1ccc(C(=C2C=CC(=[N+](CC)CC)C=C2)c2ccccc2)cc1 | n | n | n | n | x
Cc1ccc(-n2c(SCC(=O)c3ccccc3Br)nnc2-c2ccncc2)cc1 | x | x | n | x | x
CCCNC(=O)c1ccc(N2CCC3(CC2)CC(c2ccccc2)=NO3)c(NC(=O)c2cccc(OC)c2)c1 | n | n | 20 | n | n
COC(CNC(=O)c1ccc2nc(-c3cccs3)c(-c3cccs3)nc2c1)OC | n | n | 27 | n | n
O=C(CC1SC(N2CCCC2)=NC1=O)Nc1ccc(C(=O)Nc2ncccc2O)cc1 (configuration not stated) | n | n | n | n | x
COc1cc(/C=N/NC(=O)CC2(C)OCCO2)cc(Br)c1O | n | n | 71.2 | n | n
COC(=O)c1cc(NC(=O)CN2C(=O)C(=O)N(C3CCCC3)C2=O)cc(C(=O)OC)c1 | n | n | n | n | x
COc1cccc(C(=O)c2cc3cc(Cl)ccc3[nH]2)c1 | n | n | 19.9 | n | n
Cc1sc2nc(COC(=O)CNC(=O)c3ccccc3Cl)[nH]c(=O)c2c1C | x | x | n | x | x
COc1ccc(C(C)(C)C)cc1NC(=O)C1=CC=CN2CCS(=O)(=O)N=C12 | n | n | 24 | n | 30 | RORg DNA counter=n
Cc1cc2c(cc(C(=O)OC(C)C(=O)NCc3ccc(F)cc3)n2C)o1 (configuration not stated) | n | n | n | n | x
CCCCN(C(=O)C1CC(=O)N(CCc2ccc(OC)c(OC)c2)C1)c1c(N)n(CCCC)c(=O)[nH]c1=O (configuration not stated) | n | n | n | n | x
SMILES | PG9 Ab binder | Rin1-Abl PPI inh | NR1D1 modulator | TbMetRS inhib | Rev-erbA confirm | others
CCOC(=O)c1ccccc1NC(=O)c1n[nH]c(=O)c2ccccc12 | n | n | 53 | n | 25
CCOC(=O)Cn1c(=NC(=O)C2CC2)sc2c(C)cc(C)cc21 | 21.4 | n | 17.9 | n | n
CC(=O)/C(N=Nc1c(C)n(C)n(-c2ccccc2)c1=O)=C(\C)O | n | n | n | n | x
CCc1cc2cc3c(cc2nc1SCC(=O)Nc1nnc(C)s1)OCCO3 | n | n | 59.5 | n | 41.0 | RORg DNA counter=n
Cc1ccnc(NC(=S)N2CCC(Nc3cccc(C(F)(F)F)c3)CC2)c1 | x | x | n | x | x
COc1ccc2c(c1)c(=O)oc1cc(OCC(=O)NC3CC3)ccc12 | n | n | 24 | n | 34 | RORg DNA counter=n
Cc1ccc(NC(=O)c2sc3ncn(CC(=O)N4CCOCC4)c(=O)c3c2C)c(Br)c1 | n | n | 28 | n | n
CCNc1ccc2noc3c2c1C(=O)c1ccccc1-3 | n | n | 48.7 | n | 57.2 | RORg DNA counter=n
CN(CC(=O)Nc1ccc(F)cc1)C(=O)c1ccc(OCc2ccccc2)cc1 | n | n | n | n | x
CCOC(=O)c1cc2sc(C)cc2n1CC(=O)N1CCc2ccccc21 | n | n | 22 | n | 24
O=C(CSc1ncnc2ccccc12)Nc1ccc2c(c1)OCCO2 | n | n | n | n | x
COc1cc(NC(=O)c2n[nH]c(=O)c3ccccc23)cc(OC)c1 | n | n | 26 | n | 20
Cc1ccc2nc(-c3ccc(NC(=O)CN4CCN(c5ccccn5)CC4)cc3)sc2c1 | n | n | 20.7 | n | n
C=C(C)[C@@H]1CC2=C(OC)C(CC=C(C)C)(CC=C(C)C)C(=O)C(C(=O)c3ccccc3)=C2O1 | x | x | n | x | x
O=C(Nc1nc2ccsc2c(=O)s1)c1ccco1 | n | n | n | n | x
Fc1ccccc1-c1n[nH]c(=S)n1N=Cc1ccc(-c2ccccc2)cc1 | x | x | n | x | x
CC1(C(=O)O)CCC(C(=O)NNC(=O)c2ccccc2Cl)C1(C)C (configuration not stated) | n | n | n | n | x
COc1ccc(-c2oc(=O)c3cc(OC)c(OC)cc3c2C#CC2(O)CCCCC2)cc1 | n | n | 27.0 | n | n
CCOc1cccc(-c2nnc3sc(-c4cccs4)nn23)c1 | n | n | 29.3 | n | 20.0
CC[C@H]1C/C=C\Cc2ccccc2[C@@H](C(=O)C[C@@H](O)CC(C)=O)OC1=O | n | n | n | n | x
CC(C)C(=O)Nc1cccc(-c2nc3ccccc3o2)c1 | n | n | 21 | n | 19
CC(C)NC(=O)/C(C#N)=C\c1ccc(N(C)C)o1 | n | n | 15 | n | n
CC1=C(C(=O)OC(C)C)C(c2cccnc2)C2=C(CCCC2=O)N1 (configuration not stated) | n | n | n | n | x
CCOC(=O)C1=CN(CC)CCC1=O | n | n | 24.8 | n | n
O=[N+]([O-])c1ccc(NC(=S)NCCc2ccccc2)cc1 | n | n | n | n | x
SMILES | PG9 Ab binder | Rin1-Abl PPI inh | NR1D1 modulator | TbMetRS inhib | Rev-erbA confirm | others
Cc1nc(SCC(=O)NC2CCCC2)c2oc3ccccc3c2n1 | n | n | 35 | n | 652 | RORg DNA counter=n
O=C(Nc1ccc2c(c1)OCO2)c1ccccn1 | n | n | n | n | x
CCCCCCc1nc2c(=O)[nH]c3ccccc3c2o1 | n | n | 52.5 | n | n
Cc1cc(=O)oc2cc(OCC3CC(c4ccc(Br)cc4)=NO3)ccc12 (configuration not stated) | n | n | 55 | n | 46 | RORg DNA counter=2.1
O=C(Nc1ccc(Oc2ccccc2)cc1)c1csc(COCCO)n1 | n | n | 15 | n | n
O=C(OCc1cc2ccccc2[nH]c1=O)c1ccc([N+](=O)[O-])cc1 | n | n | n | n | x
CCOc1nc(-c2ccccc2)c2cc(Br)ccc2n1 | n | n | 27 | n | n
Cc1ccc2nc(-c3ccc(NC(=O)CCS(=O)(=O)c4ccccc4)cc3)sc2c1 | n | n | 18.7 | n | 22.8
